A selection: hits, their analogues and other compounds. The true share with any hit is near 4%.
FGF22 binding – shifts melting point of recombinant human FGF22 | Q9HCT0 | recombinant FGF22 thermal shift, SYPRO orange fluorescence; percent of sucrose octasulfate shift, DMSO zero | activity (Tm shift, normalised), % at 9.99 µM | 1.5% of 340,000 active | AID 651658;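 active = mean Tm shift, scaled 0 neutral to 100 positive control, at about 1.3% or above, every replicate too, limit read from the data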
Target sequence (Q9HCT0 whole entry, looked up): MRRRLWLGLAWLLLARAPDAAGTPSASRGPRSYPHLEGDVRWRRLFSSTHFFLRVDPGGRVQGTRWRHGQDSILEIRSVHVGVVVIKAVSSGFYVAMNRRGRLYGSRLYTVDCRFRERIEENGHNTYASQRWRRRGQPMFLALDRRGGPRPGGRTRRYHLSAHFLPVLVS
C2C12 statin – protects C2C12 myotubes from simvastatin toxicity; ATP luminescence, 48 h; scaled: DMSO 0, geranylgeraniol control 100; rescue of ATP level, % at 7.49 µM; 0.78% of 330,000 active; AID 602340;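 active = mean ATP rescue above about 67%, or every replicate alone reaching that limit, limit read from the data, passing the limit was not always enough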;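 also: myotubes were challenged with 10 µM simvastatin during compound exposure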
E-sel inducer – induces E-selectin expression in human endothelial cells; P16581; HUVEC E-selectin immunofluorescence imaging; normalized: neutral wells 0, TNF-alpha wells 100; activation, % at 7.58 µM; 0.37% of 260,000 active; AID 686992;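 active = mean E-selectin-positive cell signal at least 10% of the positive control, reached in at least 60% of replicates, without over 20% cell loss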
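material = human umbilical vein endothelial cells (HUVEC), E-selectin induction | quantity = 3,000 cells/well | medium = EGM-2 growth medium on 0.1% gelatin-coated wells | technique = immunofluorescence imaging | read-out basis = % PE-positive cells | control set = TNF-alpha positive control, DMSO neutral control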
FN deposition inh – fibronectin deposition inhibition; inhibition, % at 12.6 µM; AID 743247; 0.086% of 350,000 active; AH1F fibroblasts, Alexa488-fibronectin deposition fluorescence, overnight;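 active = mean inhibition across replicates of 30% or more, regardless of how many single replicates reach that level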;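 also: positive control wells lacked labelled fibronectin entirely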
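material = AH1F fibroblast monolayer depositing Alexa488-labelled fibronectin into matrix | amount = 10000 AH1F cells/well | buffer or medium = DMEM plus 2% serum, read in PBS | incubation = 1 h cell adhesion before compound, then overnight fibronectin incubation | detection = fluorescence at 485 nm excitation, 525 nm emission | evaluation = percent inhibition as loss of matrix-bound fibronectin fluorescence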
SIRT5 inh – inhibitors of human sirtuin-5 desuccinylase; Q9NXA8; Purified SirT5, succinyl-peptide AMC, trypsin-coupled fluorescence; inhibition, % at 15 µM; 1.1% of 330,000 active; AID 652115; in the data active = inhibition above about 15%
Target sequence (Q9NXA8 whole entry, looked up): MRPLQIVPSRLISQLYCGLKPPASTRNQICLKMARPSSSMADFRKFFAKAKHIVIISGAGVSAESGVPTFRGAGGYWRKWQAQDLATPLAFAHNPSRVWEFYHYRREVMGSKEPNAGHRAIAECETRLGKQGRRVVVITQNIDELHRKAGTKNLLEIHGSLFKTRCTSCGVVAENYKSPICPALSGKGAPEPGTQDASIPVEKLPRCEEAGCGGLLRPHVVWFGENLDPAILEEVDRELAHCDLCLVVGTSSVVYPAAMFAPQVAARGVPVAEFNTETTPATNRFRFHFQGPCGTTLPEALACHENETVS
rRNA inh HTS – inhibits bacterial ribosomal RNA function over humanized ribosomes | E. coli WT GFP vs humanized-ribosome RFP mutants, fluorescence, 24 h; stronger effect = lower value; DMSO median 0, no signal -100 | GFP signal change (wild-type ribosome), % (concentration not given with the values) | 1.6% of 350,000 active | AID 720706;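 active = significant combined selectivity score with lowered wild-type GFP, culture density cut under 30%, mutant RFP and density less affected; inactive = any of these conditions unmet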
An asterisk follows results filed as active; ? = inconclusive; · = no result given.

SMILES	FGF22 binding	C2C12 statin	E-sel inducer	FN deposition inh	SIRT5 inh	rRNA inh HTS
Cc1ccc2c(c1)c1ccc3c(c1n2C)C(=O)C=CC3=O	-0.1	-221.5	0.4	-6.2	0.7	-13.2
COc1ccc(CCNC(=S)N2CCC(C(=O)c3ccc(F)cc3)CC2)cc1OC	41.8	-18.1	·	-8.0	-13.3	-35.8
O=C(c1cccs1)c1coc2ccc(O)c(CN3CCOCC3)c12	·	1.2	·	·	29.1*	-3.5
C/C=C/c1ccc([C@@H]2[C@@H](CO)N3CCCCN(S(=O)(=O)c4ccc(F)cc4)C[C@H]23)cc1	-0.1	14.3	-0.3	·	2.1	-52.3
COc1ccc(S(=O)(=O)N(C)C[C@@H]2OCCCC[C@@H](C)Oc3ccc(NS(=O)(=O)c4cn(C)cn4)cc3C(=O)N([C@@H](C)CO)C[C@H]2C)cc1	-0.3	·	·	5.8	4.5	-5.6
C[C@H]1CN([C@@H](C)CO)C(=O)c2ccccc2-c2ccccc2CO[C@@H]1CN(C)Cc1ccc(C(F)(F)F)cc1	-0.3	·	-0.5	-5.1	16.3*	-5.2
CC(C)Oc1ccc(OCCn2c(=S)[nH]c3c(N)ncnc32)cc1	-0.1	·	7.1	6.7	1.0	-30.6
CCC(=O)N1CC[C@@H]2[C@H]1c1cc(-c3ccccc3)ccc1N(C)[C@@H]2CO	-0.1	19.1	-0.2	-1.8	-5.1	-1.9
C=CCn1c(O)c(/C=C2\C=NN=C2c2ccccc2)sc1=S	0.0	·	0.9	3.9	17.6*	2.4
CC1CCN(c2nc(N3CCCCC3)nc(N3CCCCC3)n2)CC1	43.1*	3.2	·	5.5	-5.1	20.6
CCc1ccc([C@@H]2CC=C(C(=O)O)[C@H](c3ccc(C)cc3)N2S(=O)(=O)c2ccc(C)cc2)cc1	-1.1	-0.6	-0.6	2.2	·	-24.4*
C/C(=N/Nc1nc(-c2ccc(Cl)cc2)cs1)c1cccs1	·	143.6*	·	1.0	·	·
Cc1ccc(C(=O)OCC(=O)Nc2cccc(S(=O)(=O)NC3=NCCCCC3)c2)c(C)c1	0.4	·	0.4	-0.5	-3.5	-22.4*
O=C(O)CSc1nnc(-c2ccccc2Br)n1-c1cccc(C(F)(F)F)c1	0.1	·	?	7.3	2.5	-23.8*
CO[C@H]1CC[C@@H]2CCN(C)C(=O)[C@@H](C)[C@H](OC)CN(C)C(=O)c3cccc(C#N)c3OC[C@@H]1O2	-0.3	-3.8	0.1	-0.6	0.6	3.6
CCOC(=O)N1CCN(S(=O)(=O)c2ccc(C(=O)Nc3sc4c(c3C(=O)OC)CCN(C)C4)cc2)CC1	0.0	5.1	0.1	·	-0.5	-14.7*
COc1ccc(S(=O)(=O)Nc2ccc3c(c2)C(=O)N([C@H](C)CO)C[C@H](C)[C@@H](CN(C)CC2CCCCC2)OCCCC[C@@H](C)O3)cc1	-0.1	·	0.2	·	·	-0.9
CN(CCc1cnn(C)c1)C(=O)CCc1nnc(CCCc2ccccc2)o1	43.3*	·	·	5.7	-3.0	·
CCN(CC)CC(C)(C)C(=O)/C=C/c1ccc(/C=C/C(=O)C(C)(C)CN(CC)CC)cc1	0.3	·	-0.1	45.7*	-2.3	-14.2*
O=C(Cc1ccccn1)NCC[C@H]1CC[C@H](NS(=O)(=O)c2ccccc2)[C@H](CO)O1	0.0	-2.2	-0.1	·	15.6*	-0.5
CC(C)NC(=O)Nc1ccc2c(c1)C(=O)N([C@@H](C)CO)C[C@H](C)[C@H](CN(C)Cc1ccc3c(c1)OCO3)O2	0.2	1.3	-3.7	8.4	-6.7	-0.6
COc1cc2c(cc1OC)C(=O)CCS2	·	124.7*	·	·	·	·
CCS(=O)(=O)NCC[C@H]1CC[C@H](NC(=O)C2CC2)[C@H](CO)O1	·	·	-0.4	·	-6.1	1.3
C[C@H](CO)N1C[C@H](C)[C@H](CN(C)S(=O)(=O)c2cccs2)OCc2ccccc2-c2ccccc2C1=O	0.2	-11.1	0.2	-27.2	6.1	0.4
COc1cccc(OC)c1OCCN1CCCC1	-0.2	-7.4	·	-0.9	20.6*	0.4
O=S1OC(c2ccccc2)c2cc(Cl)ccc21 (centres undefined)	0.1	·	0.0	2.3	-0.6	-15.1*
Cc1ccc(/C=C2\Sc3ccccc3C2=O)s1	·	87.3*	·	-4.9	·	·
C[C@@H]1CN([C@H](C)CO)C(=O)c2cc(NS(=O)(=O)c3cccs3)ccc2O[C@H]1CN(C)S(C)(=O)=O	-0.1	-13.2	33.3*	·	-4.6	-1.2
C[C@@H]1CN([C@H](C)CO)C(=O)c2cc(C#Cc3cccnc3)cnc2O[C@@H]1CN(C)Cc1ccccc1	-0.1	1.6	-0.2	0.1	4.5	-0.2

Screening results deposited in PubChem by Broad Institute.
